Key:
[1] = system: PANC-1; test: Cytotoxicity against human PANC1 cells after 48 hrs by SRB assay; format: functional; conditions: PANC-1, 48 h; for CC50: read-out: LC50 (the source's name)
Method in brief: (§1)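 Cells grown in RPMI 1640 with 10% FBS and penicillin/streptomycin at 37 °C and 5% CO₂, trypsinized, then seeded at 5 × 10³/well. After 18 h drug-free attachment, samples in DMSO/EtOH/PBS (0.5:0.5:99) were added for 48 h continuous exposure. Cells were fixed with cold TCA (1 h, 4 °C) and stained with SRB (10 min). Tris-solubilized stain read at 490 nm. Triplicate wells, mean ± SD; GI₅₀ derived.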

[2] = system: LoVo; test: Cytotoxicity against human LoVo cells after 48 hrs by SRB assay; format: functional; conditions: for CC50: read-out: LC50 (the source's name)
[3] = system: K562; test: Cytotoxicity against human K562 cells after 48 hrs by SRB assay; format: functional; conditions: K562, 48 h; for CC50: read-out: LC50 (the source's name); method in brief: as §1
[4] = Cytotoxicity against human IGROV cells after 48 hrs by SRB assay; format: functional; conditions: for CC50: read-out: LC50 (the source's name); method in brief: as §1
[5] = system: HeLa; test: Cytotoxicity against human HeLa cells after 48 hrs by SRB assay; format: functional; conditions: read-out: LC50 (the source's name); method in brief: as §1
[6] = system: A549; test: Cytotoxicity against human A549 cells after 48 hrs by SRB assay; format: functional, cell-based; conditions: Homo sapiens, A549, 48 h; for GI50: read-out: GI50; method in brief: as §1
[7] = Cytotoxicity against human IGROV-ET cells after 48 hrs by SRB assay; format: functional; conditions: for CC50: read-out: LC50 (the source's name); method in brief: as §1
[8] = system: DU-145; test: Cytotoxicity against human DU145 cells after 48 hrs by SRB assay; format: functional, cell-based; conditions: Homo sapiens, DU-145, 48 h; for CC50: read-out: LC50 (the source's name); for GI50: read-out: GI50; method in brief: as §1
[9] = system: SK-MEL-28; test: Cytotoxicity against human SK-MEL-28 cells after 48 hrs by SRB assay; format: functional, cell-based; conditions: Homo sapiens, SK-MEL-28, 48 h; for GI50: read-out: GI50; for CC50: read-out: LC50 (the source's name); method in brief: as §1
[10] = system: LNCaP; test: Cytotoxicity against human LNcaP cells after 48 hrs by SRB assay; format: functional; conditions: for CC50: read-out: LC50 (the source's name); method in brief: as §1
[11] = Cytotoxicity against human HeLa-APL cells after 48 hrs by SRB assay; format: functional; method in brief: as §1
[12] = system: LoVo; test: Cytotoxicity against human doxorubicin resistant LoVo cells after 48 hrs by SRB assay; format: functional; conditions: for CC50: read-out: LC50 (the source's name); method in brief: as §1
[13] = system: HT-29; test: Cytotoxicity against human HT29 cells after 48 hrs by SRB assay; format: functional, cell-based; conditions: Homo sapiens, HT-29, 48 h; for CC50: read-out: LC50 (the source's name); method in brief: as §1
[14] = system: SK-BR-3; test: Cytotoxicity against human SKBR3 cells after 48 hrs by SRB assay; format: functional; conditions: SK-BR-3, 48 h; method in brief: as §1

Row | SMILES | GI50 [1] | TGI [1] | CC50 [1] | CC50 [2] | GI50 [3] | TGI [3] | CC50 [3] | CC50 [4] | CC50 [5] | LC50 [6] | CC50 [7] | CC50 [8] | CC50 [9] | GI50 [10] | TGI [10] | CC50 [10] | GI50 [11] | LC50 (concentration giving 50% net cell kill) [11] | TGI [11] | CC50 [13] | further results
1 | C/C=C1\NC(=O)[C@H](Cc2ccccc2)NC(=O)[C@@H](C(C)C)NC(=O)[C@@H]([C@H](C)CC)NC(=O)[C@H](NC(=O)[C@H](NC(=O)[C@H](CCCN)NC(=O)[C@H]2CCCN2C(=O)[C@H](NC(=O)[C@@H](NC(=O)[C@@H](NC(=O)[C@H]2CCCN2C(=O)CCCC(C)C)[C@@H](C)O)C(C)C)C(C)C)[C@H](C)CC)[C@H](C)OC(=O)[C@H](C(C)C)NC1=O | 2.75 µM | 3.8 µM | 2.82 µM | 1.5 µM | 1.31 µM | 1.53 µM | 1.8 µM | 0.768 µM | 1.09 µM | 1.24 µM | 0.426 µM | 1.16 µM | 1.14 µM | 1.16 µM | 1.11 µM | 1.06 µM | 1.18 µM | 1.01 µM | 1.65 µM | 1.14 µM | GI50 [7]: 0.608 µM; GI50 ([7]; read-out: GI50): 4.7 µM; TGI [9]: 1.24 µM; GI50 [9]: 1.05 µM; GI50 [12]: 3.51 µM; TGI [12]: 3.37 µM; CC50 [12]: 3.27 µM
2 | C/C=C1\NC(=O)[C@H](Cc2ccccc2)NC(=O)[C@@H](C(C)C)NC(=O)[C@@H]([C@H](C)CC)NC(=O)[C@H](NC(=O)[C@H](NC(=O)[C@H](CCCN)NC(=O)[C@H]2CCCN2C(=O)[C@H](NC(=O)[C@H](NC(=O)[C@@H](NC(=O)[C@H](NC(=O)CCCC(C)C)C(C)C)[C@@H](C)O)C(C)C)C(C)C)[C@H](C)CC)[C@H](C)OC(=O)[C@H](C(C)C)NC1=O | 4.43 µM | 4.92 µM | 2.53 µM | 3.11 µM | 4.29 µM | 4.83 µM | 2.43 µM | 0.631 µM | 1.04 µM | 1.91 µM | 0.702 µM | 1.65 µM | 1.44 µM | 2.44 µM | 3.23 µM | 1.54 µM | 3.4 µM | 1.32 µM | 3.04 µM | 0.886 µM | GI50 [2]: 3.31 µM; TGI [2]: 3.21 µM; TGI [14]: 3.23 µM; GI50 ([14]; read-out: GI50): 3.69 µM; CC50 ([14]; read-out: LC50 (the source's name)): 2.31 µM; TGI [6]: 4.23 µM; GI50 [6]: 5.09 µM; TGI [8]: 3.8 µM; GI50 [8]: 3.13 µM; GI50 [13]: 4.84 µM; TGI [13]: 3.93 µM
3 | C/C=C1\NC(=O)[C@H](Cc2ccccc2)NC(=O)[C@@H](C(C)C)NC(=O)[C@@H]([C@H](C)CC)NC(=O)[C@H](NC(=O)[C@H](NC(=O)[C@H](CCCN)NC(=O)[C@H]2CCCN2C(=O)[C@H](NC(=O)[C@@H](NC(=O)[C@@H](NC(=O)[C@@H](CC(C)C)NC(=O)CCCC(C)C)[C@@H](C)O)C(C)C)C(C)C)[C@H](C)CC)[C@H](C)OC(=O)[C@H](C(C)C)NC1=O | 2.91 µM | 5.21 µM | 2.79 µM | 0.856 µM | 2.72 µM | 2.43 µM | 2.18 µM | 5.64 µM | 0.955 µM | 1.08 µM | 0.365 µM | 0.889 µM | 1.06 µM | 1.79 µM | 2.55 µM | 1.13 µM | 1 µM | 0.948 µM | 1.46 µM | 0.509 µM | GI50 [2]: 0.608 µM; TGI [2]: 0.842 µM; GI50 [4]: 0.845 µM; GI50 ([4]; read-out: GI50): 1.05 µM; GI50 [7]: 0.298 µM; GI50 ([7]; read-out: GI50): 1.31 µM; TGI [8]: 1.07 µM; GI50 [8]: 1.34 µM; TGI [9]: 1.07 µM; GI50 [9]: 1.09 µM; GI50 [12]: 0.325 µM; TGI [12]: 0.329 µM; CC50 [12]: 3.37 µM; GI50 [13]: 0.661 µM; TGI [13]: 0.728 µM
4 | C/C=C1\NC(=O)[C@H](Cc2ccccc2)NC(=O)[C@@H](C(C)C)NC(=O)[C@@H]([C@@H](C)CC)NC(=O)[C@H](NC(=O)[C@H](NC(=O)[C@H](CCCN)NC(=O)[C@H]2CCCN2C(=O)[C@H](NC(=O)[C@@H](NC(=O)[C@@H](NC(=O)[C@H](NC(=O)CCCC(C)C)[C@@H](C)O)[C@@H](C)O)C(C)C)C(C)C)[C@@H](C)CC)[C@@H](C)OC(=O)[C@H](C(C)C)NC1=O | 3.91 µM | 5.26 µM | 2.81 µM | 0.896 µM |  |  | 2.37 µM | 0.582 µM | 1.02 µM | 1.03 µM | 0.257 µM | 9.29 µM | 1.1 µM | 1.95 µM | 2.58 µM | 1.14 µM | 1.04 µM | 0.977 µM | 1.52 µM | 0.575 µM | GI50 [2]: 0.367 µM; TGI [2]: 0.727 µM; GI50 [4]: 0.909 µM; GI50 ([4]; read-out: GI50): 1.17 µM; TGI [6]: 1.26 µM; GI50 [6]: 1.55 µM; GI50 [7]: 0.231 µM; GI50 ([7]; read-out: GI50): 1 µM; TGI [8]: 1.15 µM; GI50 [8]: 1.47 µM; TGI [9]: 1.16 µM; GI50 [9]: 1.22 µM; GI50 [12]: 0.325 µM; TGI [12]: 0.327 µM; CC50 [12]: 0.331 µM; GI50 [13]: 1.06 µM; TGI [13]: 0.886 µM
